In ChEMBL document CHEMBL1144864, “Exploration of the bicyclo[3.3.1]nonane system as a template for the development of new ligands for the estrogen receptor” (Bioorg Med Chem Lett, 2003) one finds relative binding affinity (RBA) and Ratio data, which are given here for 15 compounds.

Assay [1] deals with Estrogen receptor beta (Homo sapiens) (UniProt Q92731). Nature of the assay: Affinity for estrogen receptor beta (ER-beta) relative to estradiol. Put shortly:
(§1)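 Competitive radiometric binding assay against ER alpha or ER beta. Values are reported as relative binding affinity (RBA), expressed as a percentage of the affinity of estradiol.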

The target in assay [2] is T1, Estrogen receptor (Homo sapiens) (UniProt P03372).
T1 sequence (whole entry): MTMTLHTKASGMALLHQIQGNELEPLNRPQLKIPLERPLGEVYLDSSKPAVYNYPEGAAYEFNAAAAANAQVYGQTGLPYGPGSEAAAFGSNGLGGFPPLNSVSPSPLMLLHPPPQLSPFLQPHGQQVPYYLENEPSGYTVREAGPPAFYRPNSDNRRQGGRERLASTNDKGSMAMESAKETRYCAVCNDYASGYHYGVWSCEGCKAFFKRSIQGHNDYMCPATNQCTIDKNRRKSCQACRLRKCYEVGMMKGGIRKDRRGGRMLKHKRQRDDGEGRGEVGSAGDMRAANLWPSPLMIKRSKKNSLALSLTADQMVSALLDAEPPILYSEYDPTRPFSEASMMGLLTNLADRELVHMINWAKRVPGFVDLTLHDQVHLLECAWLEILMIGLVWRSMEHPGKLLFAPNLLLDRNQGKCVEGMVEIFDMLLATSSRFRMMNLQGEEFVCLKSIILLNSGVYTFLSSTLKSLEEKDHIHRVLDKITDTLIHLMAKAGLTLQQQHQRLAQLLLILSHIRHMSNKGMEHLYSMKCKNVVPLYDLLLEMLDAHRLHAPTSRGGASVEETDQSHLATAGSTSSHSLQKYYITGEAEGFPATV
The experiment in a line: Affinity for estrogen receptor alpha (ER-alpha) relative to estradiol. Put shortly: as §1

For assay [3], the target named is Estrogen receptor (Homo sapiens) (UniProt Q92731+P03372). Nature of the assay: Relative affinity for alpha and beta estrogen receptors. The assay is classed as protein assay.
The target of assay [4] is T1, Estrogen receptor (Homo sapiens). Nature of the assay: Binding affinity for Estrogen receptor alpha relative to estradiol. A digest of the protocol:
as §1

The target of assay [5] is Estrogen receptor beta (Homo sapiens) (UniProt Q92731). Nature of the assay: Binding affinity for Estrogen receptor beta relative to estradiol. Put shortly: as §1
Sequence of Estrogen receptor beta (Homo sapiens) (Q92731 whole entry): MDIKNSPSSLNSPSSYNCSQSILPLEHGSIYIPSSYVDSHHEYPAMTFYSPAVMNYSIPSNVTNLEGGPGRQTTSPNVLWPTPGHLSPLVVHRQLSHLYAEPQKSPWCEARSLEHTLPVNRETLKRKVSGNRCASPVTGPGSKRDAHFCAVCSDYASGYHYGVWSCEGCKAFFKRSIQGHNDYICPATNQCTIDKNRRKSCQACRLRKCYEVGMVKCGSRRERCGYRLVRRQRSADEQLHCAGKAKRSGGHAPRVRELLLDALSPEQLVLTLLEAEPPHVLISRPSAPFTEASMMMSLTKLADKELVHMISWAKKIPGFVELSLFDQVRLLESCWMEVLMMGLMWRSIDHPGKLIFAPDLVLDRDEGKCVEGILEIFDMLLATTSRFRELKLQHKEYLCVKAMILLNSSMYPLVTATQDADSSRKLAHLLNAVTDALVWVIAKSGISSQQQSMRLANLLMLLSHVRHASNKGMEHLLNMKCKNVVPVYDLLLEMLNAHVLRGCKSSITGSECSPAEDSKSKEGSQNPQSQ

Sequence of Estrogen receptor (Homo sapiens) (UniProt Q92731+P03372) (Q92731 whole entry, looked up, one chain of several): as the sequence (Q92731 whole entry) above

In the case of `Oc1ccc(C2CCC3CC2CCC3c2ccc(O)cc2)cc1` (stereo not drawn), the relative binding affinity (RBA) in assay [1] turned out to be 2.9; in assay [2] it was 0.44. Besides, the Ratio in assay [3] is 6.6.

For the compound `Oc1ccc2c(c1)CC1CC2Cc2cc(O)ccc21`, the relative binding affinity (RBA) in assay [1] amounted to 0.77; in assay [2], 0.22. Moreover, the Ratio in assay [3] came to 3.5.

As to `Oc1ccc(C(=C2C3CCCC2CCC3)c2ccc(O)cc2)cc1`, the relative binding affinity (RBA) in assay [1] turned out to be 301; in assay [2], 513. Also, the Ratio in assay [3] stood at 0.59.

Consider `O=C1c2ccc(O)cc2C2CC1c1cc(O)ccc1C2=O`, for which the values for the relative binding affinity (RBA) in assay [1] and in assay [2] were 0.022 and 0.005, respectively. For the same compound, the Ratio in assay [3] was determined as 4.4.

Consider `Oc1ccc2c(c1)CN1CN2Cc2cc(O)ccc21`, for which the relative binding affinity (RBA) in assay [1] and in assay [2] was less than 0.005 each time.

For `CC(=O)Oc1ccc(C(=C2CCCCC2)c2ccc(OC(C)=O)cc2)cc1`, the figures for the relative binding affinity (RBA) in assay [4] and in assay [5] were 68 and 334, respectively.

Consider `C[C@@H]1c2ccc(O)cc2C2CC1c1cc(O)ccc1[C@H]2C`, for which the relative binding affinity (RBA) turned out to be 0.025 in assay [1] and 0.007 in assay [2]. Also, in assay [3], the Ratio came to 3.6.

On to `Oc1ccc(C2C3CCCC2CCC3)cc1` (stereo not drawn), for which the relative binding affinity (RBA) in assay [1] was found to be 1.33; in assay [2], 0.13. Also, in assay [3], the Ratio was 10.

Take `C[C@@H]1c2cc(O)ccc2C2CC1c1ccc(O)cc1[C@H]2C`: the relative binding affinity (RBA) amounted to 0.011 in assay [1] and 0.004 in assay [2]. In assay [3], the Ratio is 2.7.

On to `Oc1ccc2c(c1)C1Cc3ccc(O)cc3C(C2)C1`, for which the relative binding affinity (RBA) in assay [1] came to 0.072; in assay [2], 0.033. The Ratio in assay [3] was found to be 2.

Consider `Oc1ccc(C2(c3ccc(O)cc3)C3CCCC2CCC3)cc1`, for which the relative binding affinity (RBA) in assay [1] stood at 0.25; in assay [2], 0.31. For the same compound, the Ratio in assay [3] worked out at 0.8.

Regarding `Oc1ccc(C2=CCC3CCCC2C3)cc1` (stereo not drawn), the relative binding affinity (RBA) stood at 1.81 in assay [1] and 0.39 in assay [2]. Moreover, in assay [3], the Ratio was 4.6.

Take `O=C1c2cc(O)ccc2C2CC1c1ccc(O)cc1C2=O`: the relative binding affinity (RBA) in assay [1] was determined as 0.021; in assay [2], 0.006. Besides, in assay [3], the Ratio amounted to 3.5.

With `CC1(c2ccc(O)cc2)C2CCCC1CCC2` (stereo not drawn), the values for the relative binding affinity (RBA) in assay [1] and in assay [2] were 8.9 and 0.32, respectively. The Ratio in assay [3] is 28.

Take `CC(=C1C2CCCC1CCC2)c1ccc(O)cc1`: the relative binding affinity (RBA) was found to be 4.58 in assay [1] and 1.71 in assay [2]. For the same compound, the Ratio in assay [3] was found to be 2.7.
